Measured values reported in ChEMBL document CHEMBL3085669, “Design, synthesis and structure-activity relationship of novel Relacin analogs as inhibitors of Rel proteins” (Eur J Med Chem, 2013).
Activity calls are given as the source filed them. The rule behind the calls is not given here.

What was measured:
[1] = system: Escherichia coli; test: Inhibition of Escherichia coli relA assessed as inhibition of (p)ppGpp synthesis at 1 mM by autoradiography in presence of [alpha32]GTP
Summary of the method: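 Purified E. coli RelA assayed in vitro with inhibitor at 1 mM.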

[2] = system: Bacillus subtilis; test: Inhibition of Bacillus subtilis relA assessed as reduction in (p)ppGpp level at 2 mM incubated for 15 mins prior to SHX addition measured after 5 to 10 mins by autoradiography
Summary of the method: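 B. subtilis cells grown with inhibitor at 2 mM. Stringent response then induced by adding serine hydroxamate, and intracellular (p)ppGpp measured afterwards.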

[3] = system: Escherichia coli; test: Inhibition of Escherichia coli relA assessed as inhibition of (p)ppGpp synthesis by autoradiography in presence of [alpha32]GTP
Summary of the method: (§1)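 Cell-free assay on purified Rel enzymes (Rel/Spo from D. radiodurans, RelA from E. coli), with inhibitor tested across varying concentrations.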

[4] = system: Deinococcus radiodurans; test: Inhibition of Deinococcus radiodurans rel/spo assessed as inhibition of (p)ppGpp synthesis by autoradiography in presence of [alpha32]GTP; summary of the method: as §1

| inhibition [1] [%] | inhibition [2] | inhibition [3] | inhibition [4] | SMILES |
| --- | --- | --- | --- | --- |
| 66.3 | – | – | – | CC(C)C(=O)Nc1nc2c(ncn2[C@H]2C[C@H](OC(=O)NCC(=O)NCC(=O)O)[C@@H](COC(=O)NCC(=O)NCC(=O)O)O2)c(=O)[nH]1 |
| 80.4 | Active | Dose-dependent effect | Dose-dependent effect | CC(C)C(=O)Nc1nc2c(ncn2[C@H]2C[C@H](OC(=O)NC(CCC(=O)O)C(=O)NC(CCC(=O)O)C(=O)O)[C@@H](COC(=O)NC(CCC(=O)O)C(=O)NC(CCC(=O)O)C(=O)O)O2)c(=O)[nH]1 (stereo partly drawn) |
| 51.1 | Active | – | – | CC(C)C(=O)Nc1nc2c(ncn2[C@H]2C[C@H](OC(=O)NCC(=O)O)[C@@H](COC(=O)NCC(=O)O)O2)c(=O)[nH]1 |
| 25.6 | – | – | – | CC(C)C(=O)Nc1nc2c(ncn2[C@H]2C[C@H](OC(=O)NCCCCCC(=O)O)[C@@H](COC(=O)NCCCCCC(=O)O)O2)c(=O)[nH]1 |
| 50.4 | – | – | – | CC(C)C(=O)Nc1nc2c(ncn2[C@H]2C[C@H](OC(=O)N[C@@H](CCC(=O)O)C(=O)O)[C@@H](COC(=O)NCC(=O)O)O2)c(=O)[nH]1 |
| 31.2 | – | – | – | CC(C)C(=O)Nc1nc2c(ncn2[C@H]2C[C@H](OC(=O)NCCN(C)C)[C@@H](COC(=O)NCCN(C)C)O2)c(=O)[nH]1 |
| 12 | – | – | – | CC(C)C(=O)Nc1nc2c(ncn2[C@H]2C[C@H](OC(=O)N(CCCN(C)C)CCCN(C)C)[C@@H](COC(=O)N(CCCN(C)C)CCCN(C)C)O2)c(=O)[nH]1 |
| 52.1 | – | – | – | CC(C)C(=O)Nc1nc2c(ncn2[C@H]2C[C@H](OC(=O)NCC(=O)O)[C@@H](COC(=O)N[C@@H](CCC(=O)O)C(=O)O)O2)c(=O)[nH]1 |
| 50.6 | – | – | – | CC(C)C(=O)Nc1nc2c(ncn2[C@H]2C[C@H](OC(=O)NC(CCC(=O)O)C(=O)O)[C@@H](COC(=O)N[C@@H](CCC(=O)O)C(=O)O)O2)c(=O)[nH]1 (stereo partly drawn) |
